Measurements: article PMC10053980 (ACS infectious diseases, 2023)
Like-named read-outs stand apart in the source and are kept apart here.

Columns and labels:
[1] = test system: P. falciparum 3D7 (Pf3D7); test: Asexual blood-stage growth inhibition; format: cell-based; conditions: Plasmodium falciparum, 3D7, 72 h, read-out: Pf3D7 EC50
[2] = test system: P. falciparum Dd2 (PfDd2, parent); test: Asexual blood-stage growth inhibition; format: cell-based; conditions: Plasmodium falciparum
[3] = test system: PfD10 attB; test: Asexual blood-stage growth inhibition; format: cell-based; conditions: Plasmodium falciparum, read-out: PfD10 attB EC50
In short: (§1)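 Ring-stage parasites (2% hematocrit, 0.5% parasitemia, final DMSO 0.5%) were exposed to a concentration range for 72 h at 37 °C, 5% CO2. Plates were frozen for at least 16 h and thawed, then SYBR Green lysis buffer was added. Fluorescence was read at 485 nm excitation and 535/528 nm emission. DSM265 (0.8–100 nM) served as plate control. EC50 came from four-parameter nonlinear regression, in technical triplicates with at least 3 biological replicates.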

[4] = test system: PfD10 attB + yDHODH; test: Asexual blood-stage growth inhibition; format: cell-based, Plasmodium falciparum; conditions: Saccharomyces cerevisiae, read-out: PfD10 attB + yDHODH EC50
In short: as §1

[5] = HepG2 cytotoxicity; format: cell-based; conditions: human, HepG2 cells
In short: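 HepG2 cells (600 per well) in EMEM with 5% heat-inactivated FBS and 2 mM glutamine received test compound and were incubated 72 h at 37 °C, 5% CO2. Viability was read by CellTiter Glo (intracellular ATP). CD437 and methotrexate served as positive controls. Two biological runs, each in technical triplicate.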

[6] = test system: P. falciparum strain 3D7A; test: Two color flow cytometry rate of kill assay; format: cell-based, Plasmodium falciparum; conditions: 0, 24 or 48 h exposure at 10X EC50; compared with chloroquine and artesunate
[7] = test system: P. berghei liver stage (Pb-Luc sporozoites); test: Liver stage activity assay; format: cell-based; conditions: Plasmodium berghei, read-out: Liver-stage EC50
[8] = test system: P. falciparum strain NF54 stage V gametocytes, male gametes; test: Dual gamete formation assay; format: cell-based, Plasmodium falciparum; conditions: 1 μM, 48 h
[9] = test system: P. falciparum strain NF54 stage V gametocytes, female gametes; test: Dual gamete formation assay; format: cell-based; conditions: Plasmodium falciparum, NF54, read-out: Inhibition of female gamete formation
[10] = physchem; format: physicochemical; conditions: kinetic from dmso stock
[11] = in vitro; format: in vitro ADME; conditions: human, microsomes
[12] = test system: PfCARL^L830I (S)-SW703-resistant Dd2 clones; test: Asexual blood-stage EC50; format: cell-based, Plasmodium falciparum
[13] = test system: PfCARL^S1057T (S)-SW703-resistant Dd2 clones; test: Asexual blood-stage EC50; format: cell-based, Plasmodium falciparum
[14] = test system: PfCARL^Q821H (S)-SW703-resistant Dd2 clones; test: Asexual blood-stage EC50; format: cell-based, Plasmodium falciparum
[15] = test system: PfACT^Q116K (S)-SW703-resistant Dd2 clone; test: Asexual blood-stage EC50; format: cell-based, Plasmodium falciparum; conditions: for EC50: Plasmodium falciparum
In short: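 Cloned resistant parasites were exposed to test compound or KAF156 over a concentration range for 72 h at 37 °C (2% hematocrit, 0.5% parasitemia, 0.5% DMSO). Freeze–thaw was followed by SYBR Green lysis and fluorescence at 485/535 or 528 nm. EC50 was fitted by four-parameter regression. Fold shift is relative to the Dd2 parent. Technical triplicates, at least three independent experiments.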

[16] = test system: Dd2-Polδ (parent); test: Asexual blood-stage EC50; format: cell-based; conditions: Plasmodium falciparum, DD2, read-out: (S)-SW703 EC50
In short: as §1

[17] = test system: PfCARL^L1073I C2 clone beta (Polδ mutant); test: Asexual blood-stage EC50; format: cell-based, Plasmodium falciparum; conditions: for EC50: Plasmodium falciparum
[18] = test system: NF54; test: [3H]-hypoxanthine incorporation assay, cross-resistance panel; format: cell-based; conditions: Plasmodium falciparum, NF54, read-out: (S)-SW703 EC50
[19] = test system: K1; test: as above; format: cell-based, Plasmodium falciparum
[20] = test system: 7G8; test: as above; format: cell-based, Plasmodium falciparum
[21] = test system: TM90C2B; test: as above; format: cell-based, Plasmodium falciparum
[22] = test system: RF12 (PH-1263-C); test: as above; format: cell-based, Plasmodium falciparum
[23] = test system: Dd2; test: as above; format: cell-based, Plasmodium falciparum
[24] = test system: PfeEF2^Y186N (DDD107498-resistant); test: as above; format: cell-based, Plasmodium falciparum
[25] = test system: PfPI4K^S743T (MMV390048-resistant); test: as above; format: cell-based, Plasmodium falciparum
[26] = test system: PfDHODH (DSM265-resistant); test: [3H]-hypoxanthine incorporation assay, cross-resistance panel; format: cell-based, Plasmodium falciparum
In short: (§2)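 Cross-resistance was measured by a modified [3H]-hypoxanthine incorporation assay. Fold differences for lab-generated resistant lines are relative to the Dd2 parent. Values are means from two independent experiments.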

[27] = test system: PfCytB^I22L (ELQ300-resistant); test: [3H]-hypoxanthine incorporation assay, cross-resistance panel; format: cell-based, Plasmodium falciparum
[28] = test system: PfCARL^I1139K (KAF156-selected); test: [3H]-hypoxanthine incorporation assay, cross-resistance panel; format: cell-based, Plasmodium falciparum; conditions: PfCARL^I1139K relative to parent line Dd2
In short: as §2

[29] = test system: PfCARL L1073Q mutants; conditions: cited from earlier work
[30] = test system: PfACT^S242* CRISPR mutant; conditions: cited from earlier work
[31] = Flask 1 clone B4, PfCARL^L830I, vs Dd2 parent
[32] = Flask 3 clone D11, PfCARL^S1057T, vs Dd2 parent
[33] = Flask 2 clone F3, PfCARL^Q821H, vs Dd2 parent
[34] = Flask 4 clone F2, PfACT^Q116K, vs Dd2 parent
[35] = Plasmodium falciparum, read-out: (S)-SW703 EC50

Cc1cccc(C)c1CC1CN(C(=O)[C@@H](N)Cc2ccc(O)cc2)C1 [(S)-SW703, (S)-2-amino-1-(3-(2,6-dimethylbenzyl)azetidin-1-yl)-3-(4-hydroxyphenyl)propan-1-one]
EC50 [1]: 0.78 ± 0.092 µM
EC50 ([2]; DD2, 72 h, read-out: PfDd2 EC50): 0.81 ± 0.15 µM
EC50 [3]: 1.5 µM
EC50 [4]: 1.3 µM
CC50 at 72 h [5]: > 50 µM
Rate of kill (killing kinetics) [6]: fast-killing mechanism
EC50 [7]: 0.57 ± 0.21 µM
Inhibition of male gamete formation [8]: 18.3%
inhibition at 1 µM [9]: 1.2 ± 1.7%
solubility ([10]; pH 2, simulated gastric fluid): > 34 µg/mL
solubility ([10]; pH 6.5, aqueous buffer): > 34 µg/mL
microsomal CLint [11]: 197 µL/min/mg
(S)-SW703 EC50 fold shift [12, 31]: 31 fold
(S)-SW703 EC50 fold shift ([12]; Flask 1 clone F9, PfCARL^L830I, vs Dd2 parent): 31 fold
(S)-SW703 EC50 fold shift ([12]; Flask 2 clone C5, PfCARL^L830I, vs Dd2 parent): 32 fold
(S)-SW703 EC50 fold shift ([12]; Flask 2 clone E8, PfCARL^L830I, vs Dd2 parent): 27 fold
(S)-SW703 EC50 fold shift ([13]; Flask 1 clone G3, PfCARL^S1057T, vs Dd2 parent): 12 fold
(S)-SW703 EC50 fold shift [13, 32]: 15 fold
(S)-SW703 EC50 fold shift ([13]; Flask 3 clone G5, PfCARL^S1057T, vs Dd2 parent): 16 fold
(S)-SW703 EC50 fold shift ([13]; Flask 4 clone D4, PfCARL^S1057T, vs Dd2 parent): 12 fold
(S)-SW703 EC50 fold shift ([13]; Flask 4 clone G3, PfCARL^S1057T, vs Dd2 parent): 14 fold
(S)-SW703 EC50 fold shift [14, 33]: 52 fold
(S)-SW703 EC50 fold shift ([14]; Flask 3 clone D7, PfCARL^Q821H, vs Dd2 parent): 60 fold
(S)-SW703 EC50 fold shift [15, 34]: 2.3 fold
EC50 ([15]; DD2, read-out: (S)-SW703 EC50): 1.9 ± 0.24 µM
EC50 [16]: 0.93 ± 0.11 µM
(S)-SW703 EC50 fold shift ([17]; C2 clone beta, PfCARL^L1073I, vs Dd2-Polδ parent): 9.5 fold
EC50 ([17]; read-out: (S)-SW703 EC50): 8.8 ± 1.2 µM
EC50 [18]: 0.34 ± 0.036 µM
(S)-SW703 EC50 fold shift ([19]; K1 relative to NF54): 1.0 fold
EC50 [19, 35]: 0.35 ± 0.039 µM
(S)-SW703 EC50 fold shift ([20]; 7G8 relative to NF54): 1.2 fold
EC50 [20, 35]: 0.41 ± 0.032 µM
EC50 ([21]; Plasmodium falciparum, TM90C2B, read-out: (S)-SW703 EC50): 0.37 ± 0.041 µM
(S)-SW703 EC50 fold shift ([21]; TM90C2B relative to NF54): 1.1 fold
EC50 [22, 35]: 0.37 ± 0.01 µM
(S)-SW703 EC50 fold shift ([22]; RF12 relative to NF54): 1.1 fold
(S)-SW703 EC50 fold shift ([23]; Dd2 relative to NF54): 0.88 fold
EC50 ([23]; Plasmodium falciparum, DD2, read-out: (S)-SW703 EC50): 0.3 ± 0.031 µM
(S)-SW703 EC50 fold shift ([24]; PfeEF2^Y186N relative to parent line Dd2): 0.91 fold
EC50 ([24]; {}): 0.27 ± 0.025 µM
(S)-SW703 EC50 fold shift ([25]; PfPI4K^S743T relative to parent line Dd2): 0.97 fold
EC50 ([25]; {}): 0.29 ± 0.042 µM
(S)-SW703 EC50 fold shift ([26]; PfDHODH relative to parent line Dd2): 0.95 fold
EC50 ([26]; Plasmodium falciparum, DSM265, read-out: (S)-SW703 EC50): 0.29 ± 0.009 µM
(S)-SW703 EC50 fold shift ([27]; PfCytB^I22L relative to parent line Dd2): 0.75 fold
EC50 ([27]; {}): 0.23 ± 0.046 µM
(S)-SW703 EC50 fold shift [28]: > 16.6 fold

CC1(C)c2nc(-c3ccc(F)cc3)c(Nc3ccc(Cl)cc3)n2CCN1C(=O)CN [GNF179]
fold resistance of parasites bearing PfCARL^Q821H mutations ([14]; cross-resistance of (S)-SW703-resistant clones): about 5 fold
resistance conferred by PfCARL L1073Q [29]: did not confer resistance
resistance conferred by PfACT^S242* CRISPR mutant [30]: high-level resistance

CC1(C)c2nc(-c3ccc(F)cc3)c(Nc3ccc(F)cc3)n2CCN1C(=O)CN [KAF156, reference compound]
EC50 ([2]; DD2, read-out: KAF156 EC50): 0.012 ± 0.0017 µM
KAF156 EC50 fold shift [12, 31]: 1.8 fold
EC50 ([12]; Plasmodium falciparum, DD2, read-out: KAF156 EC50, Flask 1 clone B4, PfCARL^L830I): 0.022 ± 0.0034 µM
KAF156 EC50 fold shift [13, 32]: 1.5 fold
EC50 ([13]; Plasmodium falciparum, DD2, read-out: KAF156 EC50, Flask 3 clone D11, PfCARL^S1057T): 0.018 ± 0.0018 µM
KAF156 EC50 fold shift [14, 33]: 4.7 fold
EC50 ([14]; Plasmodium falciparum, DD2, read-out: KAF156 EC50, Flask 2 clone F3, PfCARL^Q821H): 0.057 ± 0.0066 µM
KAF156 EC50 fold shift [15, 34]: 1.8 fold
EC50 ([15]; DD2, read-out: KAF156 EC50): 0.022 ± 0.0045 µM
EC50 ([17]; read-out: KAF156 EC50): 0.016 ± 0.0027 µM
resistance conferred by PfCARL L1073Q [29]: did not confer resistance
resistance conferred by PfACT^S242* CRISPR mutant [30]: high-level resistance
